From ChEMBL document CHEMBL1148708, “4-amino-5-substituted-3(2H)-pyridazinones as orally active antinociceptive agents: synthesis and studies on the mechanism of action” (2007)

Assays:
Format in all cases: functional
[1] = system: Rattus norvegicus; assay: Increase in noradrenaline release in Sprague-Dawley rat cerebral cortex at 20 mg/kg, po after 30 mins by microdialysis technique
Outline: (§1)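 Rat cerebral cortex microdialysis under chloral hydrate anesthesia (400 mg/kg) in a stereotaxic frame, using a vertical concentric probe perfused with solution containing MgCl₂ and 4 mM KCl. About 18 h after surgery, dialysate collected every 20 min and stored at -80 °C. Noradrenaline measured by HPLC with electrochemical detection. Release expressed against a baseline averaged from three samples taken just before drug dosing.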

[2] = system: Mus musculus; assay: Antinociceptive activity in Swiss albino mouse assessed as reduction of number of writhing at 20 mg/kg, po after 30 mins relative to control
Outline: (§2)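 Writhing counted in the mouse abdominal constriction test after a chemical noxious stimulus. Compounds given per os 30 min before testing. Controls received CMC vehicle. Activity expressed as reduction in number of writhes versus controls.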

[3] = system: Mus musculus; assay: Antinociceptive activity in Swiss albino mouse assessed as reduction of number of writhing at 3 mg/kg, po after 30 mins relative to control; outline: as §2
[4] = system: Mus musculus; assay: Effect on Swiss albino mouse assessed as decrease in number of falls in 30 sec at 3 mg/kg, po after 30 mins by Rota-Rod test
Outline: (§3)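 Rotarod test in mice: falls from the rotating rod counted over 30 s, before treatment and at 15, 30 and 45 min after oral dosing. CMC vehicle controls.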

[5] = system: Mus musculus; assay: Antinociceptive activity in Swiss albino mouse assessed as number of writhing in presence of yohimbine at 3 mg/kg, po after 30 mins relative to control
Outline: (§4)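 Mouse abdominal constriction (writhing) test with a chemical pain stimulus. Test drugs given orally 30 min before the test. Yohimbine given at 3 mg kg^-1 ip as α2-adrenoceptor antagonist pretreatment. Writhes counted and compared with CMC vehicle controls. Values are the mean of at least two experiments.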

[6] = system: Mus musculus; assay: Effect on Swiss albino mouse assessed as decrease in number of falls in 30 sec at 3 mg/kg, po after 15 mins by Rota-Rod test; outline: as §3
[7] = system: Mus musculus; assay: Effect on Swiss albino mouse assessed as decrease in number of falls in 30 sec at 3 mg/kg, po after 45 mins by Rota-Rod test; outline: as §3
[8] = system: Rattus norvegicus; assay: Increase in noradrenaline release in Sprague-Dawley rat cerebral cortex at 3 mg/kg, po after 30 mins by microdialysis technique; outline: as §1
[9] = system: Mus musculus; assay: Effect on Swiss albino mouse assessed as decrease in number of falls in 30 sec at 20 mg/kg, po after 30 mins by Rota-Rod test; outline: as §3
[10] = system: Mus musculus; assay: Antinociceptive activity in Swiss Albino mouse assessed as number of writhing in presence of yohimbine at 20 mg/kg, po after 30 mins relative to control; outline: as §4
[11] = system: Mus musculus; assay: Effect on Swiss albino mouse assessed as decrease in number of falls in 30 sec at 20 mg/kg, po after 15 mins by Rota-Rod test; outline: as §3
[12] = system: Mus musculus; assay: Effect on Swiss albino mouse assessed as decrease in number of falls in 30 sec at 20 mg/kg, po after 45 mins by Rota-Rod test; outline: as §3
[13] = system: Mus musculus; assay: Antinociceptive activity in Swiss albino mouse assessed as number of writhing in presence of yohimbine at 10 mg/kg, po after 30 mins relative to control; outline: as §4
[14] = system: Mus musculus; assay: Effect on Swiss albino mouse assessed as decrease in number of falls in 30 sec at 10 mg/kg, po after 30 mins by Rota-Rod test; outline: as §3
[15] = system: Rattus norvegicus; assay: Increase in noradrenaline release in Sprague-Dawley rat cerebral cortex at 10 mg/kg, po after 30 mins by microdialysis technique; outline: as §1
[16] = system: Mus musculus; assay: Effect on Swiss albino mouse assessed as decrease in number of falls in 30 sec at 10 mg/kg, po after 45 mins by Rota-Rod test; outline: as §3
[17] = system: Mus musculus; assay: Antinociceptive activity in Swiss albino mouse assessed as reduction of number of writhing at 10 mg/kg, po after 30 mins relative to control; outline: as §2
[18] = system: Mus musculus; assay: Effect on Swiss albino mouse assessed as decrease in number of falls in 30 sec at 10 mg/kg, po after 15 mins by Rota-Rod test; outline: as §3
[19] = species on record: Mus musculus; assay: Antinociceptive activity in Swiss albino mouse assessed as reduction of number of writhing after 30 mins relative to control; outline: as §2
[20] = species on record: Rattus norvegicus; assay: Increase in noradrenaline release in Sprague-Dawley rat cerebral cortex after 30 mins by microdialysis technique; outline: as §1
[21] = species on record: Mus musculus; assay: Effect on Swiss albino mouse assessed as decrease in number of falls in 30 sec after 45 mins of treatment by Rota-Rod test; outline: as §3
[22] = species on record: Mus musculus; assay: Effect on Swiss albino mouse assessed as decrease in number of falls in 30 sec after 15 mins of treatment by Rota-Rod test; outline: as §3
[23] = species on record: Mus musculus; assay: Effect on Swiss albino mouse assessed as decrease in number of falls in 30 sec after 30 mins of treatment by Rota-Rod test; outline: as §3
[24] = system: Mus musculus; assay: Effect on Swiss albino mouse assessed as decrease in number of falls in 30 sec at 30 mg/kg, po after 15 mins by Rota-Rod test; outline: as §3
[25] = system: Mus musculus; assay: Antinociceptive activity in Swiss albino mouse assessed as number of writhing in presence of yohimbine at 30 mg/kg, po after 30 mins relative to control; outline: as §4
[26] = system: Mus musculus; assay: Effect on Swiss albino mouse assessed as decrease in number of falls in 30 sec at 30 mg/kg, po after 30 mins by Rota-Rod test; outline: as §3
[27] = system: Rattus norvegicus; assay: Increase in noradrenaline release in Sprague-Dawley rat cerebral cortex at 30 mg/kg, po after 30 mins by microdialysis technique; outline: as §1
[28] = system: Mus musculus; assay: Effect on Swiss albino mouse assessed as decrease in number of falls in 30 sec at 30 mg/kg, po after 45 mins by Rota-Rod test; outline: as §3
[29] = system: Mus musculus; assay: Antinociceptive activity in Swiss albino mouse assessed as reduction of number of writhing at 30 mg/kg, po after 30 mins relative to control; outline: as §2

## C=Cc1c(-c2ccncc2)nn(CCCC)c(=O)c1N
[1]
  Activity: 97.5%
[2]
  Activity: 35.3

## C=Cc1c(-c2ccc(F)cc2)nn(C)c(=O)c1N
[2]
  Activity: 27.2

## C=Cc1c(-c2ccc(Br)cc2)nn(C)c(=O)c1N
[1]
  Activity: 107%
[2]
  Activity: 35.7

## C=Cc1c(-c2ccccc2)nn(C)c(=O)c1NCC
[3]
  Activity: 17.4
[4]
  Activity: 2.3
[5]
  Activity: 28.1
[6]
  Activity: 3.4
[7]
  Activity: 1.9

## C=Cc1c(-c2ccc(F)cc2)nn(CCCC)c(=O)c1N
[2]
  Activity: 33.6

## Cn1nc(-c2ccccc2)c(-c2cc[nH]n2)c(N)c1=O
[3]
  Activity: 15.9
[4]
  Activity: 2.8
[8]
  Activity: 168.4%
[5]
  Activity: 26.5
[6]
  Activity: 3.7
[7]
  Activity: 2.3

## Cc1nnc(-c2c(-c3ccccc3)nn(C)c(=O)c2N)o1
[3]
  Activity: 19.5
[4]
  Activity: 2.3
[5]
  Activity: 34.2
[6]
  Activity: 2.7
[7]
  Activity: 1.5

## CCNc1c(-c2ccn(C)n2)c(-c2ccccc2)nn(C)c1=O
[9]
  Activity: 1.8
[10]
  Activity: 29.6
[1]
  Activity: 173.7%
[2]
  Activity: 14.1
[11]
  Activity: 2.6
[12]
  Activity: 2.1

## Cc1nc(-c2c(-c3ccccc3)nn(C)c(=O)c2N)cs1
[13]
  Activity: 33.6
[14]
  Activity: 2.7
[15]
  Activity: 181.3%
[16]
  Activity: 2
[17]
  Activity: 14.7
[18]
  Activity: 3.8

## C=Cc1c(C)nn(CCCC)c(=O)c1N
[1]
  Activity: 95.9%
[2]
  Activity: 36.7

## CCN(CC)c1c(-c2ccn(C)n2)c(-c2ccccc2)nn(C)c1=O
[2]
  Activity: 27.1

## Cn1ccc(-c2c(-c3ccccc3)nn(C)c(=O)c2N)n1
[3]
  Activity: 13.6
[4]
  Activity: 3.1
[8]
  Activity: 190.1%
[5]
  Activity: 31.1
[6]
  Activity: 4.2
[7]
  Activity: 2.3

## C=Cc1c(C2CCCCC2)nn(C)c(=O)c1N
[13]
  Activity: 32.5
[14]
  Activity: 3.4
[15]
  Activity: 182.1%
[16]
  Activity: 2.9
[17]
  Activity: 14.4
[18]
  Activity: 4.1

## C=Cc1c(-c2ccccc2)nn(CCCC)c(=O)c1NC
[9]
  Activity: 3.3
[10]
  Activity: 31.9
[2]
  Activity: 21.6
[11]
  Activity: 4
[12]
  Activity: 2.5

## C=Cc1c(-c2cccs2)nn(CCCC)c(=O)c1N
[2]
  Activity: 25.2

## CC(=O)[O-].O=CC(O)C(O)C(O)C(O)CO.[Na+] (stereo not given)
[19]
  Activity: 33.2
[20]
  Activity: 100%
[21]
  Activity: 2.2
[22]
  Activity: 3.6
[23]
  Activity: 3

## C=Cc1c(C)nn(C)c(=O)c1NC
[13]
  Activity: 32
[14]
  Activity: 2.5
[16]
  Activity: 2
[17]
  Activity: 17.6
[18]
  Activity: 3.7

## C=Cc1c(-c2cccs2)nn(C)c(=O)c1N
[2]
  Activity: 30.2

## C=Cc1c(-c2ccncc2)nn(C)c(=O)c1N
[9]
  Activity: 2.8
[10]
  Activity: 34.1
[2]
  Activity: 18.7
[11]
  Activity: 3.5
[12]
  Activity: 2.1

## C=Cc1c(C2CCCC2)nn(C)c(=O)c1N
[17]
  Activity: 27.7

## COC(=O)[C@@H]1[C@H]2C[C@H]3c4[nH]c5ccccc5c4CCN3C[C@@H]2CC[C@@H]1O [YOHIMBINE]
[5]
  Activity: 31.7

## Cc1nn(C)c(=O)c(N)c1-c1ccn(C)n1
[24]
  Activity: 3.9
[25]
  Activity: 31.7
[26]
  Activity: 2.6
[27]
  Activity: 188.5%
[28]
  Activity: 1.8
[29]
  Activity: 15.9

## C=Cc1c(C)nn(C)c(=O)c1NCC
[13]
  Activity: 29
[14]
  Activity: 3.2
[15]
  Activity: 176.2%
[16]
  Activity: 2.5
[17]
  Activity: 16.8
[18]
  Activity: 3.9
